≈ marks a conversion by molar mass, not a printed value. One block for each molecule: values may come before it.
Tests used:
Enterococcus faecalis = experiment: Antibacterial activity against Enterococcus faecalis ATCC 29212 by CLSI method; type: functional
Method in brief: (§1)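 Broth microdilution MIC in liquid medium following CLSI methods, with ATCC strains. Each run was accepted only if comparator antibiotics fell within their recommended quality-control ranges for the appropriate ATCC strain.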

Haemophilus influenzae = experiment: Antibacterial activity against Haemophilus influenzae ATCC 49247 by CLSI method; type: functional; method in brief: as §1
Enterococcus faecium = experiment: Antibacterial activity against Enterococcus faecium ATCC 49624 by CLSI method; type: functional; method in brief: as §1
[1] = tested on: Staphylococcus epidermidis; experiment: Antibacterial activity against Staphylococcus epidermidis ATCC 12228 by CLSI method; type: functional; method in brief: as §1
Moraxella catarrhalis = experiment: Antibacterial activity against Moraxella catarrhalis ATCC 25238 by CLSI method; type: functional; method in brief: as §1
Rattus norvegicus [2] = species on record: Rattus norvegicus; experiment: Drug metabolism in rat assessed as reactive metabolites as rat liver protein binding per mg of protein at 100 uCi for 6 days measured on day 7; type: ADME, organism-based; details: in vivo, 144 h
Method in brief: (§2)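 Male rats were dosed with unlabeled compound at 90 mg/kg for 6 or 13 days, then given 100 μCi ¹⁴C-labeled compound on day 7 or 14 and killed 4 h later. Liver S9 (9000g) was washed with acetonitrile until free of unbound label and the pellet dissolved in 1 N NaOH at 60 °C. Radioactivity was counted by scintillation, normalized to Bradford protein, and expressed as pmol/mg.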

Rattus norvegicus [3] = species on record: Rattus norvegicus; experiment: Drug metabolism in rat assessed as reactive metabolites as rat liver protein binding per mg of protein at 100 uCi for 13 days measured on day 14; type: ADME, organism-based; details: in vivo, 312 h; method in brief: as §2
[4] = Inhibition of Staphylococcus aureus DNA topoisomerase-4 C2E2 using pBR322 plasmid DNA as substrate by coupled enzyme reaction assay
Staphylococcus aureus [5] = experiment: Antibacterial activity against Staphylococcus aureus ATCC 29213 by CLSI method; type: functional; method in brief: as §1
Staphylococcus aureus [6] = experiment: Antibacterial activity against Staphylococcus aureus ATCC 29213 by CLSI method in presence of human 50% serum; type: functional; method in brief: as §1
Streptococcus pneumoniae = experiment: Antibacterial activity against Streptococcus pneumoniae ATCC 10015 by CLSI method; type: functional; method in brief: as §1
Liver microsome [7] = experiment: Drug metabolism in rat liver microsomes assessed as compound formation treated with 30 uM 1-Ethyl-3-(5-(5-fluoropyridin-3-yl)-7-(pyrimidin-2-yl)-1H-benzo-[d]imidazol-2-yl)urea for 1 hr; type: ADME
[8] = Drug metabolism in monkey liver microsomes assessed as compound formation treated with 30 uM 1-Ethyl-3-(5-(5-fluoropyridin-3-yl)-7-(pyrimidin-2-yl)-1H-benzo-[d]imidazol-2-yl)urea for 1 hr; type: ADME, Macaca mulatta; details: rhesus monkey
Liver microsome [9] = experiment: Drug metabolism in human liver microsomes assessed as compound formation treated with 30 uM 1-Ethyl-3-(5-(5-fluoropyridin-3-yl)-7-(pyrimidin-2-yl)-1H-benzo-[d]imidazol-2-yl)urea for 1 hr; type: ADME
[10] = Drug metabolism in human liver S9 fractions assessed as compound formation treated with 30 uM 1-Ethyl-3-(5-(5-fluoropyridin-3-yl)-7-(pyrimidin-2-yl)-1H-benzo-[d]imidazol-2-yl)urea for 1 hr; type: ADME, subcellular, Liver S9 fraction; details: s9, 1 h
Cytochrome P450 3A4 = Cytochrome P450 3A4 (Homo sapiens, UniProt P08684); experiment: Drug metabolism in recombinant CYP3A4 (unknown origin) assessed as compound formation treated with 1 uM 1-Ethyl-3-(5-(5-fluoropyridin-3-yl)-7-(pyrimidin-2-yl)-1H-benzo-[d]imidazol-2-yl)urea for 30 mins; type: ADME; details: recombinant enzyme, 0.5 h, in the assay text read “10 uM” for “1 uM”
Method in brief: (§3)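 Parent at 1 and 10 μM was incubated with individual recombinant CYP supersomes, with and without NADPH, for 0, 15 and 30 min. Formation of the imine metabolite was quantified by LC-MS/MS.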

Cytochrome P450 1A2 = molecular target: T1, Cytochrome P450 1A2 (Homo sapiens, UniProt P05177); experiment: Drug metabolism in recombinant CYP1A2 (unknown origin) assessed as compound formation treated with 10 uM 1-Ethyl-3-(5-(5-fluoropyridin-3-yl)-7-(pyrimidin-2-yl)-1H-benzo-[d]imidazol-2-yl)urea for 30 mins; details: recombinant enzyme, 0.5 h
T1 sequence (P05177 whole entry): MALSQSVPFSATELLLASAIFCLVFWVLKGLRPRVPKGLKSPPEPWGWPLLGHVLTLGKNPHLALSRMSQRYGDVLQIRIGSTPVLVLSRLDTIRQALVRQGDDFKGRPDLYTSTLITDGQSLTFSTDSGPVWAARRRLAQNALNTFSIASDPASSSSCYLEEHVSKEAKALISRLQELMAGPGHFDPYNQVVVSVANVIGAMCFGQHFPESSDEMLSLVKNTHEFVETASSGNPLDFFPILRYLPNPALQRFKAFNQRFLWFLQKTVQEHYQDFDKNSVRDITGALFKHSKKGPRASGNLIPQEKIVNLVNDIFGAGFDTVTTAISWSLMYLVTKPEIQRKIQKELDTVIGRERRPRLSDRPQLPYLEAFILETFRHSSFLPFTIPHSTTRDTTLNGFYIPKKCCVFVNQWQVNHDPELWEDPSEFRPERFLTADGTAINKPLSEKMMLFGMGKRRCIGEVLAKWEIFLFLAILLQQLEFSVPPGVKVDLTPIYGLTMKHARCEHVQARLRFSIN

Cytochrome P450 2D6 = Cytochrome P450 2D6 (Homo sapiens, UniProt P10635); experiment: Drug metabolism in recombinant CYP2D6 (unknown origin) assessed as compound formation treated with 10 uM 1-Ethyl-3-(5-(5-fluoropyridin-3-yl)-7-(pyrimidin-2-yl)-1H-benzo-[d]imidazol-2-yl)urea for 30 mins; details: recombinant enzyme, 0.5 h
Staphylococcus aureus [11] = experiment: Antibacterial activity against methicillin-susceptible Staphylococcus aureus ATCC 29213 infected in mouse thigh assessed reduction in colony forming unit at 25 mg/kg, po bid after 72 hrs; type: functional
Plasma = experiment: Drug metabolism in rat assessed as metabolites in plasma at 30 mg/kg, po; type: ADME, organism-based; set-up: dose 30 mg/kg, route oral; details: in vivo
[12] = Drug metabolism in rat assessed as metabolites in bile at 30 mg/kg, po; type: ADME, organism-based; set-up: dose 30 mg/kg, route oral; details: in vivo
[13] = Drug metabolism in rat assessed as metabolites in feces at 30 mg/kg, po; type: ADME, organism-based; set-up: dose 30 mg/kg, route oral; details: in vivo
[14] = Drug metabolism in rat assessed as metabolites in urine at 30 mg/kg, po; type: ADME, organism-based; set-up: dose 30 mg/kg, route oral; details: in vivo
Cytochrome P450 2B6 = molecular target: T2, Cytochrome P450 2B6 (Homo sapiens, UniProt P20813); experiment: Drug metabolism in recombinant CYP2B6 (unknown origin) at 1 uM after 30 mins; type: ADME; details: recombinant enzyme, 0.5 h; method in brief: as §3
T2 sequence (P20813 whole entry): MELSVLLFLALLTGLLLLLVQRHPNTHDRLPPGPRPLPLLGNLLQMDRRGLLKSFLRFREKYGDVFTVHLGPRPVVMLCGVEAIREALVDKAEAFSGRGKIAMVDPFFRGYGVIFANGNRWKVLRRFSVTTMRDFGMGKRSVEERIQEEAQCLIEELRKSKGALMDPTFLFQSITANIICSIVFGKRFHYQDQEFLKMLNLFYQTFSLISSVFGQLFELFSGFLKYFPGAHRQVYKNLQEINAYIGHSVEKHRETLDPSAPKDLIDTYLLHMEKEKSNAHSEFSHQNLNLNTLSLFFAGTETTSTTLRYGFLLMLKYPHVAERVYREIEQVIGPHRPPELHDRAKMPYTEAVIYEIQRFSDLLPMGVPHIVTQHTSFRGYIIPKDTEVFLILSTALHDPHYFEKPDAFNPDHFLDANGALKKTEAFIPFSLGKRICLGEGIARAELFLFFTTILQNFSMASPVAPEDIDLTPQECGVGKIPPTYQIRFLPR

Cytochrome P450 2C9 = Cytochrome P450 2C9 (Homo sapiens, UniProt P11712); experiment: Drug metabolism in recombinant CYP2C9 (unknown origin) at 1 uM after 30 mins; type: ADME; details: recombinant enzyme, 0.5 h; method in brief: as §3
Cytochrome P450 2C8 = molecular target: T3, Cytochrome P450 2C8 (Homo sapiens, UniProt P10632); experiment: Drug metabolism in recombinant CYP2C8 (unknown origin) at 1 uM after 30 mins; type: ADME; details: recombinant enzyme, 0.5 h; method in brief: as §3
T3 sequence (P10632 whole entry): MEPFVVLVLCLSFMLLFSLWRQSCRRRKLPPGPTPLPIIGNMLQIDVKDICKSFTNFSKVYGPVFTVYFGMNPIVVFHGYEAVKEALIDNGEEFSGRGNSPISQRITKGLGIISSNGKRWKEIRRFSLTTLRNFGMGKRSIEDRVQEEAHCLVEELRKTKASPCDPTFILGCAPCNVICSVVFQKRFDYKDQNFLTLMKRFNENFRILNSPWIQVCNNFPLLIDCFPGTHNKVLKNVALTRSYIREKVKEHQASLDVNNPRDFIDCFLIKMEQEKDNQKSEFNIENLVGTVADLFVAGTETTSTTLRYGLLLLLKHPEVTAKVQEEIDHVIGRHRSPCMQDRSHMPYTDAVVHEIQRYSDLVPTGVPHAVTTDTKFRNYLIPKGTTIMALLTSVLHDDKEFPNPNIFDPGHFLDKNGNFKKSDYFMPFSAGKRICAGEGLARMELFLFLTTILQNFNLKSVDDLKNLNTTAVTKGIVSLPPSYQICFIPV

Cytochrome P450 2C19 = Cytochrome P450 2C19 (Homo sapiens, UniProt P33261); experiment: Drug metabolism in recombinant CYP2C19 (unknown origin) at 1 uM after 30 mins; type: ADME; details: recombinant enzyme, 0.5 h; method in brief: as §3
DNA gyrase = DNA gyrase (Escherichia coli, UniProt P0AES4+P0AES6); experiment: Inhibition of […] Escherichia coli DNA gyrase A2B2 using pBR322 plasmid DNA as substrate by coupled enzyme reaction assay; type: protein-complex assay

Chain of Cytochrome P450 2C19 (P33261 whole entry): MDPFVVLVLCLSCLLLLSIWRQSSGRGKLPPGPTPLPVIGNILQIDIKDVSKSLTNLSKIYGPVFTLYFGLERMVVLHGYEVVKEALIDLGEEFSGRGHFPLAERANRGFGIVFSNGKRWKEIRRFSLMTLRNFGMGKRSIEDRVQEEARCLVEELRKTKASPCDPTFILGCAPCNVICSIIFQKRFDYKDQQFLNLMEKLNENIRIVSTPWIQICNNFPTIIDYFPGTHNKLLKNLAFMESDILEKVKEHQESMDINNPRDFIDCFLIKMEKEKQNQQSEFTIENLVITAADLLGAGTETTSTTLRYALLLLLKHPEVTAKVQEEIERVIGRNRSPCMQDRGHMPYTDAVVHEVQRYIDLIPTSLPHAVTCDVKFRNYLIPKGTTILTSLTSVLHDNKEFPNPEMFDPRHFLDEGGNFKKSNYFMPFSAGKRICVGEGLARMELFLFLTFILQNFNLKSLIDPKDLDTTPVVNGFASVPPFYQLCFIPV
Chain of Cytochrome P450 2C9 (P11712 whole entry): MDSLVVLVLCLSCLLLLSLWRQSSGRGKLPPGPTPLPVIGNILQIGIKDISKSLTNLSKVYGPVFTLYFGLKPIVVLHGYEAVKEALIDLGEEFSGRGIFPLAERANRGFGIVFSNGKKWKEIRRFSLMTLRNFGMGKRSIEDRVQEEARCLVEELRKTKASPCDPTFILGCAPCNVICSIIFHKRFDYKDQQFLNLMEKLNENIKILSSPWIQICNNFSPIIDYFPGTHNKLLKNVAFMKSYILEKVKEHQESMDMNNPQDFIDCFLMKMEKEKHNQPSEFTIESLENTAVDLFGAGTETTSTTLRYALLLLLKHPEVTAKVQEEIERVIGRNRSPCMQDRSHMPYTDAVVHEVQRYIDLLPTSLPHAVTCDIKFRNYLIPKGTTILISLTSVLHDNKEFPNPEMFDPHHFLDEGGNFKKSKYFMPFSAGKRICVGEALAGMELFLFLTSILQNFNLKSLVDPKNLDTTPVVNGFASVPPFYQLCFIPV
Chain of Cytochrome P450 2D6 (P10635 whole entry): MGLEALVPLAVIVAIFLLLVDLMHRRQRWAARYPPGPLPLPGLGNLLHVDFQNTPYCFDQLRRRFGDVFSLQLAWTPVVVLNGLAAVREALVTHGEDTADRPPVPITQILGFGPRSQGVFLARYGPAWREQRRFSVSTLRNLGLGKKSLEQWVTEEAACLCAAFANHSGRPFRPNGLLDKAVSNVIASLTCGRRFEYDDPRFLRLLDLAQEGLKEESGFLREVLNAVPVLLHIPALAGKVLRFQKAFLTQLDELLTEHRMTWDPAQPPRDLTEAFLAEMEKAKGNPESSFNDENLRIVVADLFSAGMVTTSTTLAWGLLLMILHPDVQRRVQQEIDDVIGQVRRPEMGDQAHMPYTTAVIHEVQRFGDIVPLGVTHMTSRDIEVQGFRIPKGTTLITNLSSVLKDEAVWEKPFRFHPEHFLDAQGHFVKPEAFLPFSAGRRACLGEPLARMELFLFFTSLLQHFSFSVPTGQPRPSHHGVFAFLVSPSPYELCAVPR
Chain of Cytochrome P450 3A4 (P08684 whole entry): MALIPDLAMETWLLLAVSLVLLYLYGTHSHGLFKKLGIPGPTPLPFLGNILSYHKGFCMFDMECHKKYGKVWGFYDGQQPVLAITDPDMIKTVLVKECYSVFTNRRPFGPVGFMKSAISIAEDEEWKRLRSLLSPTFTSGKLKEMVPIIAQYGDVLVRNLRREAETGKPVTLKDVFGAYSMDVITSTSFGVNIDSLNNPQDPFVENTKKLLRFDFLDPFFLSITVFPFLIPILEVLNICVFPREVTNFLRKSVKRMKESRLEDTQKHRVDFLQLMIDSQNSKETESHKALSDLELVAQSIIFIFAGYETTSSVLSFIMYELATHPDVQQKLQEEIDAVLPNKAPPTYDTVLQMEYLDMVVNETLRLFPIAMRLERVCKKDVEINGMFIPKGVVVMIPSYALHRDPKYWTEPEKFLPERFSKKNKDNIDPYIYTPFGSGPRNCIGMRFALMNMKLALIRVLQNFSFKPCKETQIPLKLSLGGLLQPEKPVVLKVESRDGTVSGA

MIC (Enterococcus faecalis): 0.032 µg/mL (≈ 0.0747 µM) | MIC (Haemophilus influenzae): 0.5 µg/mL (≈ 1.17 µM) | MIC (Enterococcus faecium): 0.125 µg/mL (≈ 0.292 µM) | MIC [1]: ≤ 0.008 µg/mL | MIC (Moraxella catarrhalis): ≤ 0.016 µg/mL | Drug metabolism (Rattus norvegicus [2]): < 5 pmol | Drug metabolism (Rattus norvegicus [3]): < 5 pmol | MIC (Staphylococcus aureus [5]): 0.032 µg/mL (≈ 0.0747 µM) | MIC (Staphylococcus aureus [6]): 0.25 µg/mL | MIC (Streptococcus pneumoniae): ≤ 0.008 µg/mL
Structure (SMILES): CCNC(=O)Nc1nc2cc(-c3cnc(C(C)(C)O)nc3)c(F)c([C@H]3CCCO3)c2[nH]1
Ki [4]: 9 nM

Drug metabolism (Liver microsome [7]): metabolite_detected | Drug metabolism [8]: metabolite_detected | Drug metabolism (Liver microsome [9]): metabolite_detected | Drug metabolism [10]: metabolite_detected | Drug metabolism (Cytochrome P450 3A4): metabolite_detected | Drug metabolism (Cytochrome P450 1A2): metabolite_detected | Drug metabolism (Cytochrome P450 2D6): metabolite_detected
Structure (SMILES): CC1NC(=O)Nc2nc3c(-c4ncccn4)cc(-c4cncc(F)c4)cc3n21 (centres undefined)

MIC (Enterococcus faecalis): < 0.008 µg/mL | MIC (Haemophilus influenzae): 1 µg/mL (≈ 2.65 µM) | Drug metabolism (Plasma): metabolite_notdetected | Drug metabolism [12]: metabolite_notdetected | Drug metabolism [13]: metabolite_notdetected | Drug metabolism [14]: metabolite_notdetected | Drug metabolism (Cytochrome P450 2B6): metabolite_notdetected | Drug metabolism (Cytochrome P450 2C9): metabolite_notdetected | Drug metabolism (Cytochrome P450 2C8): metabolite_notdetected | Drug metabolism (Cytochrome P450 2C19): metabolite_notdetected | Ki (DNA gyrase): 5 nM | MIC (Staphylococcus aureus [5]): 0.016 µg/mL (≈ 0.0424 µM) | MIC (Staphylococcus aureus [6]): 0.25 µg/mL | MIC (Streptococcus pneumoniae): ≤ 0.008 µg/mL
Structure (SMILES): CCNC(=O)Nc1nc2cc(-c3cncc(F)c3)cc(-c3ncccn3)c2[nH]1
log10cfu (Staphylococcus aureus [11]): >4 | Ki [4]: < 6 nM

Reference: ChEMBL document CHEMBL3351508, “Second-generation antibacterial benzimidazole ureas: discovery of a preclinical candidate with reduced metabolic liability” (J Med Chem, 2014)
